Results from ChEMBL document CHEMBL1142626, “Insecticidal and mutagenic evaluation of two annonaceous acetogenins” (J Nat Prod, 2000).

Columns and labels:
Salmonella typhimurium [1] = experiment: Mutagenic activity in Salmonella Typhimurium TA100 assessed as number of revertants at 1 ug/plate in absence of Wistar rat S9 liver homogenate; assay type: toxicity, organism-based; details: salmonella enterica subsp. enterica serovar typhimurium
Summary of the method: (§1)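 Salmonella/microsome plate test, with or without S9 from livers of male Wistar rats (~200 g). Strain markers and spontaneous revertant counts were routinely verified. Revertants are reported as mean ± standard error of triplicate plates. Strain-specific positive controls were used, with 2-aminoanthracene for all strains when S9 was present.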

Salmonella typhimurium [2] = experiment: Mutagenic activity in Salmonella Typhimurium TA102 assessed as number of revertants at 1 ug/plate in presence of Wistar rat S9 liver homogenate; assay type: toxicity, organism-based, Liver S9 fraction; details: salmonella enterica subsp. enterica serovar typhimurium; summary of the method: as §1
Salmonella typhimurium [3] = experiment: Mutagenic activity in Salmonella Typhimurium TA100 assessed as number of revertants at 0.1 ug/plate in presence of Wistar rat S9 liver homogenate; assay type: toxicity, organism-based, Liver S9 fraction; details: salmonella enterica subsp. enterica serovar typhimurium; summary of the method: as §1
Salmonella typhimurium [4] = experiment: Mutagenic activity in Salmonella Typhimurium TA98 assessed as number of revertants at 1 ug/plate in presence of Wistar rat S9 liver homogenate; assay type: toxicity, organism-based, Liver S9 fraction; details: salmonella enterica subsp. enterica serovar typhimurium; summary of the method: as §1
Salmonella typhimurium [5] = experiment: Mutagenic activity in Salmonella Typhimurium TA98 assessed as number of revertants at 50 ug/plate in absence of Wistar rat S9 liver homogenate; assay type: toxicity, organism-based; details: salmonella enterica subsp. enterica serovar typhimurium
Summary of the method: (§2)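 Salmonella/microsome plate test (Ames) in strain TA98, with genetic markers and spontaneous revertant counts verified routinely. Run with and without S9 mix, the S9 being liver postmitochondrial supernatant from male Wistar rats of about 200 g. Doses ran from 0.01 to 100 µg/plate. Revertants are the mean of triplicate plates with standard error. Positive controls were 0.5 µg 4-nitroquinoline-N-oxide without S9 and 15 µg 2-aminoanthracene with S9.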

Salmonella typhimurium [6] = experiment: Bactericidal activity against Salmonella Typhimurium TA100 assessed as viability after 24 hrs in absence of Wistar rat S9 liver homogenate; assay type: functional, organism-based; details: Salmonella enterica subsp. enterica serovar Typhimurium
Summary of the method: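 Viability assay: test solution or DMSO was mixed with diluted overnight culture and phosphate buffer (no S9) in top agar with histidine/biotin. The mixture was spread on nutrient agar and incubated 24 h at 37 °C. Colonies were counted to give viable bacteria per mL; positive and negative controls included; triplicate.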

Salmonella typhimurium [7] = experiment: Mutagenic activity in Salmonella Typhimurium TA102 assessed as number of revertants at 1 ug/plate in absence of Wistar rat S9 liver homogenate; assay type: toxicity, organism-based; details: salmonella enterica subsp. enterica serovar typhimurium; summary of the method: as §1
Salmonella typhimurium [8] = experiment: Mutagenic activity in Salmonella Typhimurium TA102 assessed as number of revertants at 50 ug/plate in presence of Wistar rat S9 liver homogenate; assay type: toxicity, organism-based, Liver S9 fraction; details: salmonella enterica subsp. enterica serovar typhimurium; summary of the method: as §1
Salmonella typhimurium [9] = experiment: Mutagenic activity in Salmonella Typhimurium TA102 assessed as number of revertants at 0.01 ug/plate in absence of Wistar rat S9 liver homogenate; assay type: toxicity, organism-based; details: salmonella enterica subsp. enterica serovar typhimurium; summary of the method: as §1
Salmonella typhimurium [10] = experiment: Mutagenic activity in Salmonella Typhimurium TA98 assessed as number of revertants at 20 ug/plate in presence of Wistar rat S9 liver homogenate; assay type: toxicity, organism-based, Liver S9 fraction; details: salmonella enterica subsp. enterica serovar typhimurium; summary of the method: as §2
Salmonella typhimurium [11] = experiment: Mutagenic activity in Salmonella Typhimurium TA100 assessed as number of revertants at 0.01 ug/plate in presence of Wistar rat S9 liver homogenate; assay type: toxicity, organism-based, Liver S9 fraction; details: salmonella enterica subsp. enterica serovar typhimurium; summary of the method: as §1
Salmonella typhimurium [12] = experiment: Mutagenic activity in Salmonella Typhimurium TA100 assessed as number of revertants at 100 ug/plate in absence of Wistar rat S9 liver homogenate; assay type: toxicity, organism-based; details: salmonella enterica subsp. enterica serovar typhimurium; summary of the method: as §1
Salmonella typhimurium [13] = experiment: Mutagenic activity in Salmonella Typhimurium TA100 assessed as number of revertants at 10 ug/plate in presence of Wistar rat S9 liver homogenate; assay type: toxicity, organism-based, Liver S9 fraction; details: salmonella enterica subsp. enterica serovar typhimurium; summary of the method: as §1
Salmonella typhimurium [14] = experiment: Mutagenic activity in Salmonella Typhimurium TA102 assessed as number of revertants at 50 ug/plate in absence of Wistar rat S9 liver homogenate; assay type: toxicity, organism-based; details: salmonella enterica subsp. enterica serovar typhimurium; summary of the method: as §1
[15] = tested on: Leptinotarsa decemlineata; experiment: Antifeedant effect against Leptinotarsa decemlineata assessed as feeding reduction at 100 ug/cm2 relative to control; assay type: functional; parameters: scale not given: the % may be the effect or the level left
Summary of the method: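 Choice test on leaf disks using adult L. decemlineata or newly emerged fifth-instar S. littoralis larvae. Five to 10 plates per treatment, three insects each. Uneaten leaf-disk area was measured by scanner. %FR = [1 − (treatment/control consumption)] × 100 per arena. Where FR exceeded 50%, EC50 was taken from linear regression of %FR on log dose.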

Salmonella typhimurium [16] = experiment: Mutagenic activity in Salmonella Typhimurium TA98 assessed as number of revertants at 0.01 ug/plate in presence of Wistar rat S9 liver homogenate; assay type: toxicity, organism-based, Liver S9 fraction; details: salmonella enterica subsp. enterica serovar typhimurium; summary of the method: as §1
Salmonella typhimurium [17] = experiment: Mutagenic activity in Salmonella Typhimurium TA100 assessed as number of revertants at 50 ug/plate in presence of Wistar rat S9 liver homogenate; assay type: toxicity, organism-based, Liver S9 fraction; details: salmonella enterica subsp. enterica serovar typhimurium; summary of the method: as §1
Salmonella typhimurium [18] = experiment: Mutagenic activity in Salmonella Typhimurium TA100 assessed as number of revertants at 50 ug/plate in absence of Wistar rat S9 liver homogenate; assay type: toxicity, organism-based; details: salmonella enterica subsp. enterica serovar typhimurium; summary of the method: as §1
Salmonella typhimurium [19] = experiment: Mutagenic activity in Salmonella Typhimurium TA102 assessed as number of revertants at 0.1 ug/plate in absence of Wistar rat S9 liver homogenate; assay type: toxicity, organism-based; details: salmonella enterica subsp. enterica serovar typhimurium; summary of the method: as §1
Salmonella typhimurium [20] = experiment: Mutagenic activity in Salmonella Typhimurium TA98 assessed as number of revertants at 0.1 ug/plate in absence of Wistar rat S9 liver homogenate; assay type: toxicity, organism-based; details: salmonella enterica subsp. enterica serovar typhimurium; summary of the method: as §1
Salmonella typhimurium [21] = experiment: Mutagenic activity in Salmonella Typhimurium TA98 assessed as number of revertants at 10 ug/plate in presence of Wistar rat S9 liver homogenate; assay type: toxicity, organism-based, Liver S9 fraction; details: salmonella enterica subsp. enterica serovar typhimurium; summary of the method: as §1
Salmonella typhimurium [22] = experiment: Mutagenic activity in Salmonella Typhimurium TA98 assessed as number of revertants at 1 ug/plate in absence of Wistar rat S9 liver homogenate; assay type: toxicity, organism-based; details: salmonella enterica subsp. enterica serovar typhimurium; summary of the method: as §1
Salmonella typhimurium [23] = experiment: Mutagenic activity in Salmonella Typhimurium TA102 assessed as number of revertants at 10 ug/plate in absence of Wistar rat S9 liver homogenate; assay type: toxicity, organism-based; details: salmonella enterica subsp. enterica serovar typhimurium; summary of the method: as §1
Salmonella typhimurium [24] = experiment: Mutagenic activity in Salmonella Typhimurium TA100 assessed as number of revertants at 0.01 ug/plate in absence of Wistar rat S9 liver homogenate; assay type: toxicity, organism-based; details: salmonella enterica subsp. enterica serovar typhimurium; summary of the method: as §1
Salmonella typhimurium [25] = experiment: Mutagenic activity in Salmonella Typhimurium TA102 assessed as number of revertants at 10 ug/plate in presence of Wistar rat S9 liver homogenate; assay type: toxicity, organism-based, Liver S9 fraction; details: salmonella enterica subsp. enterica serovar typhimurium; summary of the method: as §1

**Q.** How did the Activity (Salmonella typhimurium [1]) turn out when `CCCCCCCCCCCC[C@@H](O)[C@H]1CC[C@H]([C@H](O)CCCC[C@H](O)CCCCC[C@@H](O)CC2=CC(C)OC2=O)O1` (stereo not given in full) [ANNONACIN] was run?
**A.** 125

**Q.** What about the Activity (Salmonella typhimurium [2]) of the same molecule?
**A.** 429

**Q.** And the Activity (Salmonella typhimurium [3])?
**A.** 139

**Q.** And the Activity (Salmonella typhimurium [4])?
**A.** 27

**Q.** What about the Activity (Salmonella typhimurium [5]) of the same molecule?
**A.** 21

**Q.** What about the Activity (Salmonella typhimurium [6]) of the same molecule?
**A.** Non-toxic

**Q.** And the Activity (Salmonella typhimurium [7])?
**A.** 277

**Q.** What about the Activity (Salmonella typhimurium [8]) of the same molecule?
**A.** 430

**Q.** What about the Activity (Salmonella typhimurium [9]) of the same molecule?
**A.** 328

**Q.** And the Activity (Salmonella typhimurium [10])?
**A.** 26

**Q.** And the Activity (Salmonella typhimurium [11])?
**A.** 135

**Q.** What about the Activity (Salmonella typhimurium [12]) of the same molecule?
**A.** 68

**Q.** What about the Activity (Salmonella typhimurium [13]) of the same molecule?
**A.** 145

**Q.** What about the Activity (Salmonella typhimurium [14]) of the same molecule?
**A.** 169

**Q.** What about the Activity [15] of the same molecule?
**A.** 93%

**Q.** What about the Activity (Salmonella typhimurium [16]) of the same molecule?
**A.** 36

**Q.** And the Activity (Salmonella typhimurium [17])?
**A.** 99

**Q.** And the Activity (Salmonella typhimurium [18])?
**A.** 85

**Q.** And the Activity (Salmonella typhimurium [19])?
**A.** 296

**Q.** What about the Activity (Salmonella typhimurium [20]) of the same molecule?
**A.** 30

**Q.** And the Activity (Salmonella typhimurium [21])?
**A.** 19

**Q.** And the Activity (Salmonella typhimurium [22])?
**A.** 32

**Q.** What about the Activity (Salmonella typhimurium [23]) of the same molecule?
**A.** 221

**Q.** And the Activity (Salmonella typhimurium [24])?
**A.** 150

**Q.** And the Activity (Salmonella typhimurium [25])?
**A.** 430
